# From ChEMBL document CHEMBL1154352, “Toll-like receptor 7 selective synthetic oligoribonucleotide agonists: synthesis and structure-activity relationship studies” (J Med Chem, 2009)
# Activity calls are given as the source filed them. The calls are words filed in the database; no cut-off is given here.
# How the values were obtained:
# [1] = organism: Homo sapiens; assay: Immunostimulatory activity in human pDC assessed as induction of IP10 at 100 ug/ml after 24 hrs; format: functional
# How it was run: (§1)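 Human pDCs plated at 1 × 10^6 cells/mL; compounds in PBS added, 37 °C for 24 h; supernatant cytokines/chemokines by human Luminex multiplex kit.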
# [2] = test system: PBMC; assay: Immunomodulatory activity in human PBMC assessed as induction of MIP1beta after 24 hrs; format: functional, cell-based
# How it was run: (§2)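 Human PBMCs plated at 5 × 10^6 cells/mL; compounds dissolved in PBS added at various concentrations, 37 °C for 24 h. Supernatant cytokines/chemokines quantified with human Luminex multiplex kit.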
# [3] = organism: Homo sapiens; assay: Immunostimulatory activity in human mDC assessed as induction of IFNalpha at 100 ug/ml after 24 hrs; format: functional
# How it was run: (§3)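 Human mDCs isolated from PBMCs by CD19+ B-cell depletion then BDCA1 positive selection; plated at 1 × 10^6 cells/mL, compounds in PBS, 37 °C for 24 h; supernatant cytokines by human Luminex multiplex. Representative of four independent experiments.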
# [4] = test system: PBMC; assay: Immunomodulatory activity in human PBMC assessed as induction of IL10 after 24 hrs; format: functional, cell-based; how it was run: as §2
# [5] = test system: PBMC; assay: Immunomodulatory activity in human PBMC assessed as induction of MCP1 at 50 ug/ml after 24 hrs; format: functional, cell-based; how it was run: as §2
# [6] = test system: PBMC; assay: Immunomodulatory activity in human PBMC assessed as induction of IL1-beta at 50 ug/ml after 24 hrs; format: functional, cell-based; how it was run: as §2
# [7] = test system: PBMC; assay: Immunomodulatory activity in human PBMC assessed as induction of IFNalpha after 24 hrs; format: functional, cell-based; how it was run: as §2
# [8] = organism: Homo sapiens; assay: Immunostimulatory activity in human mDC assessed as induction of IL6 at 100 ug/ml after 24 hrs; format: functional; how it was run: as §3
# [9] = organism: Homo sapiens; assay: Immunostimulatory activity in human mDC assessed as induction of IP10 at 100 ug/ml after 24 hrs; format: functional; how it was run: as §3
# [10] = organism: Homo sapiens; assay: Immunostimulatory activity in human mDC assessed as induction of TNFalpha at 100 ug/ml after 24 hrs; format: functional; how it was run: as §3
# [11] = test system: PBMC; assay: Immunomodulatory activity in human PBMC assessed as induction of IL12 at 50 ug/ml after 24 hrs; format: functional, cell-based; how it was run: as §2
# [12] = organism: Homo sapiens; assay: Immunostimulatory activity in human pDC assessed as induction of IL6 at 100 ug/ml after 24 hrs; format: functional; how it was run: as §1
# [13] = test system: PBMC; assay: Immunomodulatory activity in human PBMC assessed as induction of MIP1beta at 50 ug/ml after 24 hrs; format: functional, cell-based; how it was run: as §2
# [14] = organism: Homo sapiens; assay: Immunostimulatory activity in human pDC assessed as induction of IFNalpha at 100 ug/ml after 24 hrs; format: functional; how it was run: as §1
# [15] = test system: PBMC; assay: Immunomodulatory activity in human PBMC assessed as induction of IFN-alpha at 100 ug/ml after 24 hrs
# [16] = molecular target: T1, Toll-like receptor 9 (Mus musculus) (UniProt Q9EQU3); assay: Activation of mouse TLR9 expressed in HEK293 assessed as induction of NF-kappaB activity reporter gene assay; format: cell-based
# T1 sequence (whole entry): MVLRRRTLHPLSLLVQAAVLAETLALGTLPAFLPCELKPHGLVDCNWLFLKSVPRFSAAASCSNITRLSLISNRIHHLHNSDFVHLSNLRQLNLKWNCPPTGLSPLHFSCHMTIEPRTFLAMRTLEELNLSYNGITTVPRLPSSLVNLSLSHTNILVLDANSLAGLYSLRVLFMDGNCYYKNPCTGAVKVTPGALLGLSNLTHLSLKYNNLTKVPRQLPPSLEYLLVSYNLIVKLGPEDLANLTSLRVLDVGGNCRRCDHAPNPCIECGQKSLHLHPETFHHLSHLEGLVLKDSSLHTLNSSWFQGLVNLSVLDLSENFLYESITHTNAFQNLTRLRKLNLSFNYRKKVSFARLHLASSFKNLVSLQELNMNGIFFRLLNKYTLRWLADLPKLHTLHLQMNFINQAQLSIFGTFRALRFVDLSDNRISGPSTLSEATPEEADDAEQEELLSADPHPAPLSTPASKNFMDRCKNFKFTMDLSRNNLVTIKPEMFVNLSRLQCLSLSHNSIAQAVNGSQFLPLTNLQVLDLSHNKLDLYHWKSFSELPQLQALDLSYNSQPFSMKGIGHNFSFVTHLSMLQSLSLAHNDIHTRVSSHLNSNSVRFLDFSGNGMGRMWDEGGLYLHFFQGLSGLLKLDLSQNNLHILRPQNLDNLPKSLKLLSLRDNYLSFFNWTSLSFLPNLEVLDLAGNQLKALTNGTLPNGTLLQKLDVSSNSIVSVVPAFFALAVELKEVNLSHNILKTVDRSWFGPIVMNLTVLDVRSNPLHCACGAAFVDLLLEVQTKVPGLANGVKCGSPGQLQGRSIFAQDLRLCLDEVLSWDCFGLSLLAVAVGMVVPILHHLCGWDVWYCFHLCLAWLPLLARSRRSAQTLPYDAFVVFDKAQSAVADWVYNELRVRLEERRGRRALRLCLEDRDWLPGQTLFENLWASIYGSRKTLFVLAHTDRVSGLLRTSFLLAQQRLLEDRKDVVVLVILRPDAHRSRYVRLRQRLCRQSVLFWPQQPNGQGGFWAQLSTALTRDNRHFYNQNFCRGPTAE
# [17] = test system: PBMC; assay: Immunomodulatory activity in human PBMC assessed as induction of IP10 at 50 ug/ml after 24 hrs; format: functional, cell-based; how it was run: as §2
# [18] = test system: PBMC; assay: Immunomodulatory activity in human PBMC assessed as induction of IL6 at 50 ug/ml after 24 hrs; format: functional, cell-based; how it was run: as §2
# [19] = test system: PBMC; assay: Immunomodulatory activity in human PBMC assessed as induction of MIP1alpha after 24 hrs; format: functional, cell-based; how it was run: as §2
# [20] = organism: Homo sapiens; assay: Immunostimulatory activity in human mDC assessed as induction of IL12 at 100 ug/ml after 24 hrs; format: functional; how it was run: as §3
# [21] = test system: PBMC; assay: Immunomodulatory activity in human PBMC assessed as induction of TNFalpha after 24 hrs; format: functional, cell-based; how it was run: as §2
# [22] = test system: PBMC; assay: Immunomodulatory activity in human PBMC assessed as induction of MCP1 after 24 hrs; format: functional, cell-based; how it was run: as §2
# [23] = test system: Mus musculus; assay: Immunomodulatory activity in C57BL/6 mouse assessed as induction of IL12 release at 25 mg/kg, sc after 2 hrs by ELISA; format: functional, organism-based; set-up: dose 25 mg/kg
# How it was run: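 Female C57BL/6 wild-type mice, 5–8 weeks old, n=3; compounds given subcutaneously at 10 or 25 mg/kg. Retro-orbital blood at 2 h; serum cytokines by mouse Luminex multiplex or IL-12 ELISA.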
# [24] = test system: PBMC; assay: Immunomodulatory activity in human PBMC assessed as induction of IFNalpha at 50 ug/ml after 24 hrs; format: functional, cell-based; how it was run: as §2
# [25] = test system: PBMC; assay: Immunomodulatory activity in human PBMC assessed as induction of IL6 after 24 hrs; format: functional, cell-based; how it was run: as §2
# [26] = molecular target: Toll-like receptor 3 (Homo sapiens) (UniProt O15455); assay: Activation of human TLR3 expressed in HEK293 assessed as induction of NF-kappaB activity reporter gene assay; format: cell-based
# Toll-like receptor 3 (Homo sapiens), sequence (O15455 whole entry): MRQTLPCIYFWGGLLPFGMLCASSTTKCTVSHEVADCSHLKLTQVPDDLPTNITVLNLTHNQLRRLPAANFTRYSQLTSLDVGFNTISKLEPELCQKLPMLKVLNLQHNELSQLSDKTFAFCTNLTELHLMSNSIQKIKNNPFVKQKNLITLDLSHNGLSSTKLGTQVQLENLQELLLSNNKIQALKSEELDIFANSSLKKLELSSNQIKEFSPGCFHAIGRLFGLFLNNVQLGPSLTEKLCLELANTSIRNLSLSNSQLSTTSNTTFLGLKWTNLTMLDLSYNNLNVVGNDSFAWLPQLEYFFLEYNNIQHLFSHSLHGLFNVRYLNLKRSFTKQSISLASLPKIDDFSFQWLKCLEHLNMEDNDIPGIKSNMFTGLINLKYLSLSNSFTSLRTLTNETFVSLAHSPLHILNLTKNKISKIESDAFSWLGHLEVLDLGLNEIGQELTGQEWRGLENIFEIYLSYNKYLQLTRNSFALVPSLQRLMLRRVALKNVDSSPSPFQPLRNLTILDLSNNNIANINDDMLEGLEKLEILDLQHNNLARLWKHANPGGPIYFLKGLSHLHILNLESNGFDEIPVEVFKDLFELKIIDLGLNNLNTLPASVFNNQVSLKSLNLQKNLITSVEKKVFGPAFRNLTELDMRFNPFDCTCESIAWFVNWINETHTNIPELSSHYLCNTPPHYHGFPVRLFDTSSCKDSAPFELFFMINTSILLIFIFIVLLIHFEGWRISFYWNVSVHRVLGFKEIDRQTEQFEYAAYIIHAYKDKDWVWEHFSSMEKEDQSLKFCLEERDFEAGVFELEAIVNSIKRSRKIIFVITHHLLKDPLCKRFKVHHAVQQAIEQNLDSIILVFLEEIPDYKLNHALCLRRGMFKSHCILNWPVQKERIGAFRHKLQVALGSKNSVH
# [27] = test system: PBMC; assay: Immunomodulatory activity in human PBMC assessed as induction of TNFalpha at 50 ug/ml after 24 hrs; format: functional, cell-based; how it was run: as §2
# [28] = test system: PBMC; assay: Immunomodulatory activity in human PBMC assessed as induction of IL12 at 100 ug/ml after 24 hrs; format: functional, cell-based; how it was run: as §2
# [29] = test system: PBMC; assay: Immunomodulatory activity in human PBMC assessed as induction of MIP1alpha at 50 ug/ml after 24 hrs; format: functional, cell-based; how it was run: as §2
smiles,measurement,setting,value
Nc1ccn([C@@H]2O[C@H](COP(=O)(S)O[C@H]3[C@@H](O)[C@H](n4cnc5c(N)ncnc54)O[C@@H]3COP(=O)(S)O[C@H]3[C@@H](O)[C@H](n4ccc5c(=O)[nH]c(N)nc54)O[C@@H]3COP(=O)(S)O[C@H]3[C@@H](O)[C@H](n4ccc(=O)[nH]c4=O)O[C@@H]3COP(=O)(S)O[C@H]3[C@@H](O)[C@H](n4ccc(=O)[nH]c4=O)O[C@@H]3COP(=O)(S)O[C@H]3[C@@H](O)[C@H](n4cnc5c(N)ncnc54)O[C@@H]3COP(=O)(S)O[C@H]3[C@@H](O)[C@H](n4cnc5c(N)ncnc54)O[C@@H]3CO)[C@@H](OP(=O)(S)OC[C@H]3O[C@@H](n4ccc5c(=O)[nH]c(N)nc54)[C@H](O)[C@@H]3OP(=O)(S)OC[C@H]3O[C@@H](n4ccc(N)nc4=O)[C@H](O)[C@@H]3OP(=O)(S)OC[C@H]3O[C@@H](n4ccc(=O)[nH]c4=O)[C@H](O)[C@@H]3OP(=O)(S)OC[C@H]3O[C@@H](n4ccc(=O)[nH]c4=O)[C@H](O)[C@@H]3OP(=O)(S)OCC(O)COP(=O)(S)O[C@H]3[C@@H](O)[C@H](n4ccc(=O)[nH]c4=O)O[C@@H]3COP(=O)(S)O[C@H]3[C@@H](O)[C@H](n4ccc(=O)[nH]c4=O)O[C@@H]3COP(=O)(S)O[C@H]3[C@@H](O)[C@H](n4ccc(N)nc4=O)O[C@@H]3COP(=O)(S)O[C@H]3[C@@H](O)[C@H](n4ccc5c(=O)[nH]c(N)nc54)O[C@@H]3COP(=O)(S)O[C@H]3[C@@H](O)[C@H](n4ccc(N)nc4=O)O[C@@H]3COP(=O)(S)O[C@H]3[C@@H](O)[C@H](n4cnc5c(N)ncnc54)O[C@@H]3COP(=O)(S)O[C@H]3[C@@H](O)[C@H](n4ccc5c(=O)[nH]c(N)nc54)O[C@@H]3COP(=O)(S)O[C@H]3[C@@H](O)[C@H](n4ccc(=O)[nH]c4=O)O[C@@H]3COP(=O)(S)O[C@H]3[C@@H](O)[C@H](n4ccc(=O)[nH]c4=O)O[C@@H]3COP(=O)(S)O[C@H]3[C@@H](O)[C@H](n4cnc5c(N)ncnc54)O[C@@H]3COP(=O)(S)O[C@H]3[C@@H](O)[C@H](n4cnc5c(N)ncnc54)O[C@@H]3CO)[C@H]2O)c(=O)n1 (some centres undefined),Activity,[1],Active
same,Activity,[2],Dose-dependent effect
same,Activity,[3],Active
same,Activity,[4],Dose-dependent effect
same,Activity,[5],49600 pg/mL
same,Activity,[6],117 pg/mL
same,Activity,[7],Dose-dependent effect
same,Activity,[8],Active
same,Activity,[9],Active
same,Activity,[10],Active
same,Activity,[11],320 pg/mL
same,Activity,[12],Active
same,Activity,[13],5500 pg/mL
same,Activity,[14],Active
same,IFN-alpha,[15],193 pg/mL
same,Activity,[16],inactive
same,Activity,[17],453 pg/mL
same,Activity,[18],1750 pg/mL
same,Activity,[19],Dose-dependent effect
same,Activity,[20],Active
same,Activity,[21],Dose-dependent effect
same,Activity,[22],Dose-dependent effect
same,Activity,[23],Active
same,Activity,[24],149 pg/mL
same,Activity,[25],Dose-dependent effect
same,Activity,[26],inactive
same,Activity,[27],104 pg/mL
same,Activity,[28],340 pg/mL
same,Activity,[29],2230 pg/mL
